The record followed here is ChEMBL document CHEMBL4373718, “Germacrane Sesquiterpenoids as a New Type of Anticardiac Fibrosis Agent Targeting Transforming Growth Factor β Type I Receptor” (J Med Chem, 2019).

Data set [1] deals with T1, TGF-beta receptor type-1 (Rattus norvegicus) (UniProt P80204).
T1 sequence (whole entry): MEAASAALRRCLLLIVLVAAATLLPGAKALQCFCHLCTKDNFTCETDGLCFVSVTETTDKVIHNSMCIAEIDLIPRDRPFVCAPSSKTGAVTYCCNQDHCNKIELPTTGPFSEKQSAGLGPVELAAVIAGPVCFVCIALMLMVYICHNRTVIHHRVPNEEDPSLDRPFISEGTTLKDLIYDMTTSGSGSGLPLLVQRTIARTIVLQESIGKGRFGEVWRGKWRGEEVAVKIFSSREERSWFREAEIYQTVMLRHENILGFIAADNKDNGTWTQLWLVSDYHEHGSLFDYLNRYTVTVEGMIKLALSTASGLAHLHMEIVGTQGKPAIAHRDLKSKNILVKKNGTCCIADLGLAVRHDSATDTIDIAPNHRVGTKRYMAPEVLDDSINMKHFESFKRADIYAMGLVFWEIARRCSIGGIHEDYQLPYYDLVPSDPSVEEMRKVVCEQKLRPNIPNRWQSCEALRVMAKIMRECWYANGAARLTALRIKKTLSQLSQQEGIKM
In words: Inhibition of TGFbeta1 receptor in TGFbeta1-stimulated Sprague-Dawley rat cardiac fibroblasts assessed as reduction in alpha-SMA expression measured after 12 hrs by Western blot analysis. In outline:
(§1)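 Primary rat cardiac fibroblasts (passages 2–4, 3×10^5 per well) treated with compound plus 10 ng/mL TGFβ1 for 12 h; tested at 2.5, 5 and 10 µM. Lysates run on 10% SDS-PAGE (30 µg protein), probed for FN, α-SMA and collagen I/III, and quantified by densitometry against GAPDH. N=3 independent experiments.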

Data set [2] deals with T1, TGF-beta receptor type-1 (Rattus norvegicus). Put plainly: Inhibition of TGFbeta1 receptor in TGFbeta1-stimulated Sprague-Dawley rat cardiac fibroblasts assessed as reduction in fibronectin mRNA expression at 2.5 to 10 uM measured after 12 hrs by qRT-PCR analysis. In outline: (§2)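 Primary rat cardiac fibroblasts (3×10^5 per well) treated with compound plus 10 ng/mL TGFβ1 for 12 h. Total RNA extracted and target transcripts measured by SYBR Green qRT-PCR, normalized to GAPDH.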
For orientation: Quantitative PCR measures a nucleic acid by following its amplification.

Data set [3] shares this target. In words: Inhibition of TGFbeta1 receptor in TGFbeta1-stimulated Sprague-Dawley rat cardiac fibroblasts assessed as reduction in collagen 3 mRNA expression at 2.5 to 10 uM measured after 12 hrs by qRT-PCR analysis. In outline:
as §2

Data set [4] concerns Rattus norvegicus. In words: Antifibrotic activity in abdominal aortic constriction Sprague-Dawley rat model of cardiac fibrosis assessed as systolic left ventricular anterior wall thickness at 5 mg/kg, ip administered once daily for 4 weeks measured post-last dose by echocardiography (reference value: 3.92 +/- 0.42 mm). Format: functional.
Data set [5] deals with Rattus norvegicus. Put plainly: Antifibrotic activity in abdominal aortic constriction Sprague-Dawley rat model of cardiac fibrosis assessed as reduction in Smad3 phosphorylation in heart at 5 mg/kg, ip administered once daily for 4 weeks measured post-last dose by Western blot analysis. Type of data set: functional, organism-based. In outline:
(§3)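 AAC rats dosed ip daily for 4 weeks, n=8 per group. Hearts homogenized in lysis buffer with protease and phosphatase inhibitors and spun at 12,000 rpm for 30 min at 4 °C. Nuclear and cytoplasmic fractions prepared with a kit. Protein measured by BCA; 30 µg run on 10% SDS-PAGE, transferred to PVDF and immunoblotted; bands quantified by densitometry.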
For orientation: In western blotting, separated proteins are transferred to a membrane and probed.

Data set [6] in a line: Effect on total Smad3 expression in TGFbeta1-stimulated Sprague-Dawley rat cardiac fibroblasts at 10 uM measured after 5 to 30 mins by Western blot analysis. Type of data set: ADME.
For data set [7], the species on record is Rattus norvegicus. In words: Effect on TGFbeta1 receptor expression in TGFbeta1-stimulated Sprague-Dawley rat cardiac fibroblasts at 2.5 to 10 uM measured after 5 mins by Western blot analysis. Format: functional.
The nature of data set [8]: Cytotoxicity against Sprague-Dawley rat cardiac fibroblasts assessed as reduction in cell viability at 25 uM measured after 48 hrs by MTT assay. Summed up: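 Primary adult male SD rat cardiac fibroblasts at passages 2–4, 5000 cells per well. Treated for 48 h, then MTT (5 mg/mL) for 4 h. Formazan dissolved in DMSO and absorbance read at 570 nm. Triplicate wells, three independent experiments.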
A general note: Tetrazolium dyes change colour on reduction, which living cells bring about.

The test system of data set [9] is Rattus norvegicus. Put plainly: Antifibrotic activity in abdominal aortic constriction Sprague-Dawley rat model of cardiac fibrosis assessed as reduction in Smad2 phosphorylation in heart at 5 mg/kg, ip administered once daily for 4 weeks measured post-last dose by Western blot analysis. Format: functional, organism-based. In outline: as §3
The test system of data set [10] is Rattus norvegicus. In words: Antifibrotic activity in abdominal aortic constriction Sprague-Dawley rat model of cardiac fibrosis assessed as reduction in Smad2 nuclear translocation in heart at 5 mg/kg, ip administered once daily for 4 weeks measured post-last dose by Western blot analysis. Type of data set: functional, organism-based. Summed up:
as §3

The target of data set [11] is T1, TGF-beta receptor type-1 (Rattus norvegicus). Put plainly: Inhibition of TGFbeta1 receptor in TGFbeta1-stimulated Sprague-Dawley rat cardiac fibroblasts assessed as reduction in alpha-SMA mRNA expression at 2.5 to 10 uM measured after 12 hrs by qRT-PCR analysis. In outline: as §2
Data set [12] shares this target. Put plainly: Inhibition of TGFbeta1 receptor in TGFbeta1-stimulated Sprague-Dawley rat cardiac fibroblasts assessed as reduction in fibronectin expression measured after 12 hrs by Western blot analysis. Summed up:
as §1

Data set [13] deals with T2, TGF-beta receptor type-1 (Homo sapiens, UniProt P36897).
T2 sequence (P36897 whole entry): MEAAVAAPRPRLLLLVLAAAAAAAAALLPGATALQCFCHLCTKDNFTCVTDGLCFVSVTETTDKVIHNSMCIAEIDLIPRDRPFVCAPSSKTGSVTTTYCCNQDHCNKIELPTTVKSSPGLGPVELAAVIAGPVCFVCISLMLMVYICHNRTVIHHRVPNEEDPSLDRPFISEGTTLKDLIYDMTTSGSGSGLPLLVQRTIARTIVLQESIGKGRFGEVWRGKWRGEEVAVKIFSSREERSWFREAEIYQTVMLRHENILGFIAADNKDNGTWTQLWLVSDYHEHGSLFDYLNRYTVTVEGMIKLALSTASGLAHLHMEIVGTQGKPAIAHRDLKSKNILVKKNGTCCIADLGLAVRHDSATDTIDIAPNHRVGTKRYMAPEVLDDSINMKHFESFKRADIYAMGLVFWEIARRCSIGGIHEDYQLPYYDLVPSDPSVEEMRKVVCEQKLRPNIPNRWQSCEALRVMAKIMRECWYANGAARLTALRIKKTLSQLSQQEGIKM
In words: Inhibition of recombinant human N-terminal GST-tagged TGFbeta1 receptor (80 to end residues) expressed in baculovirus infected Sf9 insect cells using casein as substrate measured after 2 hrs by ADP-Glo assay.

Data set [14] has as its system Rattus norvegicus. Put plainly: Antifibrotic activity in abdominal aortic constriction Sprague-Dawley rat model of cardiac fibrosis assessed as diastolic left ventricular internal diameter at 5 mg/kg, ip administered once daily for 4 weeks measured post-last dose by echocardiography (reference value: 7.60 +/- 0.63 mm). Type of data set: functional.
Data set [15] addresses T1, TGF-beta receptor type-1 (Rattus norvegicus). In words: Inhibition of TGFbeta1 receptor in TGFbeta1-stimulated Sprague-Dawley rat cardiac fibroblasts assessed as reduction in fibronectin expression at 50 uM measured after 12 hrs by Western blot analysis. Summed up:
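Screen in primary rat cardiac fibroblasts: compounds at 50 µM or 10 µM given with 10 ng/mL TGFβ1 for 12 h. FN measured by Western blot with GAPDH loading control and densitometry. N=3 independent experiments.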

Data set [16] can be described thus: Effect on total Smad2 expression in TGFbeta1-stimulated Sprague-Dawley rat cardiac fibroblasts at 10 uM measured after 5 to 30 mins by Western blot analysis. Format: ADME.

The source made the active and inactive calls. No cut-off for these calls is given here.

Take `C=C(C)[C@@H]1C/C=C(\C)C(=O)CCC2=C[C@@H]1OC2=O`: the inhibition entry in data set [1] and in data set [12] was “Dose-dependent effect” in each case. For the same compound, the inhibition entry in [2], in data set [3] and in data set [11] was “Active” in each case. Besides, the Activity in data set [4] is listed as 3.46 mm; in data set [6], “Non-Toxic”; in data set [8] it was “Non-Toxic”; in data set [14] it was 8.3 mm; in data set [16], “Non-Toxic”. Also, the result in [5], in data set [9] and in data set [10] was Active. For the same compound, in data set [7], the outcome was inactive. For the same compound, the IC50 (in general, the midpoint of a concentration-inhibition curve) in data set [13] was 14.9 nM. The “fibronectin reduction (active/not active)” value in [15] was “Active”.
